Here are results for eleven compounds from ChEMBL document CHEMBL3779808, “Design, synthesis and biological evaluation of 5-amino-4-(1H-benzoimidazol-2-yl)-phenyl-1,2-dihydro-pyrrol-3-ones as inhibitors of protein kinase FGFR1” (Bioorg Med Chem, 2016).

Broadly, the pIC50 is the IC50 on a negative log10 scale, so that one unit is a factor of ten.

Assay [1] concerns the target T1, Fibroblast growth factor receptor 1 (Homo sapiens, UniProt P11362). In words: Inhibition of N-terminal GST-tagged recombinant human FGFR1 (456 to 765 residues) expressed in baculovirus infected insect Sf21 cells after 25 mins using KKKSPGEYVNIEFG peptide substrate by scintillation counting analysis.
Target sequence in this assay (P11362 whole entry, the tested form may be a part): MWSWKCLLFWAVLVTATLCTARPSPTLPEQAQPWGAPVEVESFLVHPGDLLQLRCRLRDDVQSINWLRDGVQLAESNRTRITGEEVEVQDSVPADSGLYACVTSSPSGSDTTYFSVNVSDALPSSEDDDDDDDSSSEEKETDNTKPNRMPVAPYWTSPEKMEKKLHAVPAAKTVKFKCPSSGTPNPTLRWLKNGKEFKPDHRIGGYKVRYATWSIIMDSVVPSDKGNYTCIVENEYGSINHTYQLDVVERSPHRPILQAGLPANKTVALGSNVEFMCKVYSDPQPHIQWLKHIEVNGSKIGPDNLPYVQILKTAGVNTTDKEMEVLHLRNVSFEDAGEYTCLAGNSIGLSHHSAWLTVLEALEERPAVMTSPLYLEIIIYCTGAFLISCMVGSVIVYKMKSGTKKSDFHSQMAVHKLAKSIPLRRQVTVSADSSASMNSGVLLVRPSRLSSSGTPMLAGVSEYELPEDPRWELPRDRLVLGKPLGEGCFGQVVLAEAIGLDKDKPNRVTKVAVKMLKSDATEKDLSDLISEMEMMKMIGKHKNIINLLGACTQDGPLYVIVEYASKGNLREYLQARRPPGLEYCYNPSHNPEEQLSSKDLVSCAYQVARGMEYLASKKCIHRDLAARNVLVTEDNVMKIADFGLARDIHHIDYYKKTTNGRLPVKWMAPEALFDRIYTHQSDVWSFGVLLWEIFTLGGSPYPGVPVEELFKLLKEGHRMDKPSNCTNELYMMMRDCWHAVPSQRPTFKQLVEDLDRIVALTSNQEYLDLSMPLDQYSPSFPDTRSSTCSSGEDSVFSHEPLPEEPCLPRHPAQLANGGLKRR
Assay [2] is described as follows: Cytotoxicity against human KG1 cells assessed as cell viability after 72 hrs by MTT assay. The note with it: KG-1, 72 h.
Assay [3] deals with HEK293. The assay can be described thus: Cytotoxicity against HEK293 cells assessed as cell viability after 72 hrs by MTT assay. The note with it: Homo sapiens, HEK293, 72 h.
The target in assay [4] is T1, Fibroblast growth factor receptor 1. The assay can be described thus: Inhibition of N-terminal GST-tagged recombinant human FGFR1 (456 to 765 residues) expressed in baculovirus infected insect Sf21 cells assessed as residual activity at 10 uM. The method in brief:
(§1)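 This is a seven-kinase selectivity panel run according to the enzyme supplier's (Millipore) protocols. The reaction mixture contained 100 µM ATP. Activity is reported as residual activity.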
Target sequence in this assay (P11362 22-822 limits assumed): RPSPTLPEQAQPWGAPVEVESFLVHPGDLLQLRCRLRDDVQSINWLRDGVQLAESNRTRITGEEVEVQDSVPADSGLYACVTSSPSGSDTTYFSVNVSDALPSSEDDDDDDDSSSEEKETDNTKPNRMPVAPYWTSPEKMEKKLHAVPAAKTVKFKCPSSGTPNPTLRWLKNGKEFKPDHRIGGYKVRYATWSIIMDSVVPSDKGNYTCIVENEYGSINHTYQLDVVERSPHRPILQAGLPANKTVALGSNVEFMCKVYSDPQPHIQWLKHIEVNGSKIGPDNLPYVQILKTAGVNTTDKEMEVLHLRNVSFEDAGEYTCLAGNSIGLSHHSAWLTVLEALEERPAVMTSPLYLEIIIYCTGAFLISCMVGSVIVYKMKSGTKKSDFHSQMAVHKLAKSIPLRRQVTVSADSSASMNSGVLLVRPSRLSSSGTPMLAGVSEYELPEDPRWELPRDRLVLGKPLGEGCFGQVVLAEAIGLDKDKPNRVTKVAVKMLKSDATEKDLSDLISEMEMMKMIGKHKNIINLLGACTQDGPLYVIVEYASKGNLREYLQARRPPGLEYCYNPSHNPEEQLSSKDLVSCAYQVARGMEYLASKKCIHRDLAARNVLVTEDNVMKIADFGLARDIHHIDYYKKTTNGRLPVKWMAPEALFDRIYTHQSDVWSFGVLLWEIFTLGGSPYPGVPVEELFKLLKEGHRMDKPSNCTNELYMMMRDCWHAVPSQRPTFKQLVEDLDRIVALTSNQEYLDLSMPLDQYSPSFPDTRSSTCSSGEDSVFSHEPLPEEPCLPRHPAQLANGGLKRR

The target in assay [5] is Angiopoietin-1 receptor (Homo sapiens) (UniProt Q02763). In words: Inhibition of N-terminal His6-tagged recombinant human Tie2 residues 771-end expressed in baculovirus infected insect Sf21 cells assessed as residual activity at 10 uM. The method in brief:
as §1

The target in assay [6] is Hepatocyte growth factor receptor (Homo sapiens) (UniProt P08581). The assay can be described thus: Inhibition of N-terminal His6-tagged recombinant human c-Met residues 974-end expressed in baculovirus infected insect Sf21 cells assessed as residual activity at 10 uM. The method in brief:
as §1

The target in assay [7] is T2, Aurora kinase A (Homo sapiens) (UniProt O14965).
T2 sequence (whole entry): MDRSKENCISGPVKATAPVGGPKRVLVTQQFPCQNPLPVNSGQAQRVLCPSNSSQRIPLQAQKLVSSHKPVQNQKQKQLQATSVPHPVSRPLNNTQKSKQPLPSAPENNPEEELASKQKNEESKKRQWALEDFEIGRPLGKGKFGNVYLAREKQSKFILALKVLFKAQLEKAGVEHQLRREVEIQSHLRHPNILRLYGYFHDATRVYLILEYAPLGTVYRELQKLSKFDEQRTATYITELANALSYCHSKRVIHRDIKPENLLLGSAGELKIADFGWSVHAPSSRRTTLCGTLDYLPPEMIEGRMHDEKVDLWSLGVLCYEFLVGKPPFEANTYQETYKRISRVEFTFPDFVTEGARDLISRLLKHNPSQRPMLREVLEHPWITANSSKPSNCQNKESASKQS
The assay can be described thus: Inhibition of N-terminal His6-tagged recombinant full length human Aurora A expressed in Sf21 cells assessed as residual activity at 10 uM. The method in brief:
as §1

Assay [8] concerns the target Mitogen-activated protein kinase 10 (Homo sapiens) (UniProt P53779). The assay can be described thus: Inhibition of N-terminal His6 tagged recombinant full length human JNK3 expressed in Sf21 cells assessed as residual activity at 10 uM. The method in brief:
as §1

Assay [9] deals with Casein kinase 2 (Homo sapiens) (UniProt P67870+P68400+P19784+Q8NEV1). The assay can be described thus: Inhibition of recombinant full length human Casein Kinase 2 expressed in insect Sf21 cells assessed as residual activity at 10 uM. A digest of the protocol: as §1
Assay [10] has as its target T3, Mitogen-activated protein kinase kinase kinase 5 (Homo sapiens) (UniProt Q99683).
T3 sequence (whole entry): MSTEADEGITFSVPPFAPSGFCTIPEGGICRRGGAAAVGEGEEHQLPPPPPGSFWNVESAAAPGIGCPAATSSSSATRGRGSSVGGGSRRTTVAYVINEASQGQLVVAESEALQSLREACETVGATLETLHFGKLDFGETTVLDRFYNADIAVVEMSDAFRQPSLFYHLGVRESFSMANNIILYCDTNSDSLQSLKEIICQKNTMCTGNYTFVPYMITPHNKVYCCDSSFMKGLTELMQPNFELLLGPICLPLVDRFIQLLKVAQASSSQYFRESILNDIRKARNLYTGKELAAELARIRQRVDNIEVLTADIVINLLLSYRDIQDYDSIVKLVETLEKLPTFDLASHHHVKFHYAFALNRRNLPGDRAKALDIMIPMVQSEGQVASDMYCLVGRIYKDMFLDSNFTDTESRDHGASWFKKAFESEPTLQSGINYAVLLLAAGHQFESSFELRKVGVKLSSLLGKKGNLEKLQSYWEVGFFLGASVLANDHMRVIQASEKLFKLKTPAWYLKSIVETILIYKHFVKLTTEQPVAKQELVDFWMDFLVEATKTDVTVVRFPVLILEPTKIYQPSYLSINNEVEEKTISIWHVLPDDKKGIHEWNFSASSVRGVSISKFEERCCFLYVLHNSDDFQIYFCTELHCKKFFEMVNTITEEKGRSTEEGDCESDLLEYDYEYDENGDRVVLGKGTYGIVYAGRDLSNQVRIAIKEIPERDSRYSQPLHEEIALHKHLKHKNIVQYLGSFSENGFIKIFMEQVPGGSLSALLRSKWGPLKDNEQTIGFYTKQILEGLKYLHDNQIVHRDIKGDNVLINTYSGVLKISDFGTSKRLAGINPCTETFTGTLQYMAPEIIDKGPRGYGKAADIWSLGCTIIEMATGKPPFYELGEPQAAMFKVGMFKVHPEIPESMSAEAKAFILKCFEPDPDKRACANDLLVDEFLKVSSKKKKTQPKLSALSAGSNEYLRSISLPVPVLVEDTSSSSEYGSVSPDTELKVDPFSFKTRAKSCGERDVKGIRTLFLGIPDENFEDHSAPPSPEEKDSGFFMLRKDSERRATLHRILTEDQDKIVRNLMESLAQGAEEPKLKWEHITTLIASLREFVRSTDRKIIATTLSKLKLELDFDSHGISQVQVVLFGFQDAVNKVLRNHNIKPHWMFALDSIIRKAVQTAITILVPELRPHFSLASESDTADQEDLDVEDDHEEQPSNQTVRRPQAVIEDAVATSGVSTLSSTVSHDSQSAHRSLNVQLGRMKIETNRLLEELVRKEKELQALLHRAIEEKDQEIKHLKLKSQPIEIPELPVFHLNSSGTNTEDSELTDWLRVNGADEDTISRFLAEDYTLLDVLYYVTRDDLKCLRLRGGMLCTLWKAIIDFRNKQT
The assay can be described thus: Inhibition of N-terminal GST/C-terminal His6-tagged recombinant human ASK1 (649 to 946 amino acids) expressed in Escherichia coli assessed as residual activity at 10 uM. A digest of the protocol:
as §1

pIC50: −log10 of the molar value.

Sequence of Angiopoietin-1 receptor (Homo sapiens) (Q02763 whole entry, the tested form may be a part): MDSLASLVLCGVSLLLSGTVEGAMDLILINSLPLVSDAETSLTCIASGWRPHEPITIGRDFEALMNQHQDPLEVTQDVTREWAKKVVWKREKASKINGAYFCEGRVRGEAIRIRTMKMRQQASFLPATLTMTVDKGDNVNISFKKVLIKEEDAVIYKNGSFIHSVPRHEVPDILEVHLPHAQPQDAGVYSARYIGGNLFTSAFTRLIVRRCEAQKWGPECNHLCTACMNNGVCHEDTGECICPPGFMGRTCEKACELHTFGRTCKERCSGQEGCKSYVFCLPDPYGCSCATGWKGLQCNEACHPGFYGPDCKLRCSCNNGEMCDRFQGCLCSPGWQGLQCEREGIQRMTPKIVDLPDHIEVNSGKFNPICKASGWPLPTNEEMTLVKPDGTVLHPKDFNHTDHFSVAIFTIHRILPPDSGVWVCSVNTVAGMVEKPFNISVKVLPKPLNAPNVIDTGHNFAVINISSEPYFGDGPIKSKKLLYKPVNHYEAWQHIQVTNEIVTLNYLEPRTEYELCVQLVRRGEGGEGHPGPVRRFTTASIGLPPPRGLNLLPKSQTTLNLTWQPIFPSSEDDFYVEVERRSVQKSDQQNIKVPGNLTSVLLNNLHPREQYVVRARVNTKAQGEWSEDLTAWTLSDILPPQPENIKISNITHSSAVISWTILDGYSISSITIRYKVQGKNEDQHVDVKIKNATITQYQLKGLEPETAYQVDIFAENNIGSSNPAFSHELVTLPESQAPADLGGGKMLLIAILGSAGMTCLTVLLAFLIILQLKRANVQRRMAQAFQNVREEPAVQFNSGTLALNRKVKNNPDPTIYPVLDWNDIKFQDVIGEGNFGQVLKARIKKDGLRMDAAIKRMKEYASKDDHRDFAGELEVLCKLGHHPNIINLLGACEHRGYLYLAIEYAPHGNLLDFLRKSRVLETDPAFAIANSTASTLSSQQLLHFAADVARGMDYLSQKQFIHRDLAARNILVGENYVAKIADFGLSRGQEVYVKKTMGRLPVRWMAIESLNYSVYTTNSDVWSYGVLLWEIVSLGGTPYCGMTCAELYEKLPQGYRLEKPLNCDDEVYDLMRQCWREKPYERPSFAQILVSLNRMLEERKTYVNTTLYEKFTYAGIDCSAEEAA
Sequence of Hepatocyte growth factor receptor (Homo sapiens) (P08581 whole entry, the tested form may be a part): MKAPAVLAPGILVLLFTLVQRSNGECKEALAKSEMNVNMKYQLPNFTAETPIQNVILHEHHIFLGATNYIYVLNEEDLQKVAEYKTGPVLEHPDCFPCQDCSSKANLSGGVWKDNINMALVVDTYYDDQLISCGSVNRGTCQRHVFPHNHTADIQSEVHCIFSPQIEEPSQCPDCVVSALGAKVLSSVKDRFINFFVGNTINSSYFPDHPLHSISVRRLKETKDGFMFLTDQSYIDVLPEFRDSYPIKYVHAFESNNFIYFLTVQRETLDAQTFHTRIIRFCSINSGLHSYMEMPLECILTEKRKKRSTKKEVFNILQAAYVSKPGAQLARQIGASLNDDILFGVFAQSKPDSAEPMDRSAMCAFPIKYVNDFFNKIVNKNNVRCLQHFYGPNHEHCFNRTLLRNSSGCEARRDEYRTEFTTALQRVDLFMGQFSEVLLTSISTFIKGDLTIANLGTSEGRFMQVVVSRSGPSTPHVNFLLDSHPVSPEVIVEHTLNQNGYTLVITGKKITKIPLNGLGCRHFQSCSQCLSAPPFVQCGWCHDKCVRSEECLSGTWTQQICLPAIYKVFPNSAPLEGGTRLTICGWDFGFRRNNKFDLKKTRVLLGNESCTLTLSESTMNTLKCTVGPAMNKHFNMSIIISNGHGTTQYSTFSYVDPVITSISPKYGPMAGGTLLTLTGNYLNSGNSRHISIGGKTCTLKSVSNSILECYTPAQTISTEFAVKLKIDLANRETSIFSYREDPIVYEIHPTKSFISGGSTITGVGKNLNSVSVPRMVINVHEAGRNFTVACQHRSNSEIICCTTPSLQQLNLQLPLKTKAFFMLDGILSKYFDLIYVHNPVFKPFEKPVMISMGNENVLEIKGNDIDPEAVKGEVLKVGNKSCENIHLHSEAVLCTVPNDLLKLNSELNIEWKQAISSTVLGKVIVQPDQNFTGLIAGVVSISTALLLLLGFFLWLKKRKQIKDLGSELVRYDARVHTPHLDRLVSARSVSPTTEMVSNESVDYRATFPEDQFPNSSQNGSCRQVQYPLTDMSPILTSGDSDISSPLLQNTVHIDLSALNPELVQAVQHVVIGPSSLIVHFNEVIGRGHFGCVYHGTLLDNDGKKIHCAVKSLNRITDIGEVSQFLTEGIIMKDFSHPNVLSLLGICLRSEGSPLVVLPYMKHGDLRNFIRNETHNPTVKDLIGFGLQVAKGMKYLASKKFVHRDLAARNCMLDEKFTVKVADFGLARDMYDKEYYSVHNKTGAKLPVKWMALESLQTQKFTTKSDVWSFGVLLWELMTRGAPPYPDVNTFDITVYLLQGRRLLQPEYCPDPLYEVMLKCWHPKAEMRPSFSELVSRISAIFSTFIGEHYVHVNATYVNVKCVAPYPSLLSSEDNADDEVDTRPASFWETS
Sequence of Mitogen-activated protein kinase 10 (Homo sapiens) (P53779 whole entry): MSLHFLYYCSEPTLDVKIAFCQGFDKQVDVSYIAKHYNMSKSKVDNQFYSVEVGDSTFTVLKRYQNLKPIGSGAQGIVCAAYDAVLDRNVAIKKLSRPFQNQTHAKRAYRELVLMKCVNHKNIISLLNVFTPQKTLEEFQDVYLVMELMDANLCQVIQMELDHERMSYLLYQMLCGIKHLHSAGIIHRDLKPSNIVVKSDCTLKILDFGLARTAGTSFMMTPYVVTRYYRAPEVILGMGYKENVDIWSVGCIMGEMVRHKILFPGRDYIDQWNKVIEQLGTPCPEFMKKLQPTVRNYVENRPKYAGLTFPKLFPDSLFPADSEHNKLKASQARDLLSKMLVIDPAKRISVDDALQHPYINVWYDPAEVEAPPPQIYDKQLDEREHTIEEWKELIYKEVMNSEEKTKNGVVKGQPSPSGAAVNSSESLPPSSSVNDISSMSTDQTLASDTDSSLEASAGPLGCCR

As for `COc1ccc(N2CC(=O)C(c3nc4ccccc4[nH]3)=C2N)c(OC)c1`, in [1], the pIC50 is less than 4.52.
On to `NC1=C(c2nc3ccccc3[nH]2)C(=O)CN1c1ccccc1`, for which the pIC50 in [1] is less than 4.52.
As to `NC1=C(c2nc3ccccc3[nH]2)C(=O)CN1c1ccc(F)cc1`, in assay [1], the pIC50 was 4.57.
On the same count and under the same terms, the result for `NC1=C(c2nc3ccccc3[nH]2)C(=O)CN1c1ccccc1Cl` reads less than 4.52; that for `Cc1cccc(N2CC(=O)C(c3nc4ccccc4[nH]3)=C2N)c1`, less than 4.52.
On to `COc1ccc(Cl)cc1N1CC(=O)C(c2nc3ccccc3[nH]2)=C1N`, for which the pIC50 in assay [2] and in assay [3] was less than 4.30 throughout.
In the case of `Cc1ccc2nc(C3=C(N)N(c4cccc(O)c4)CC3=O)[nH]c2c1`, the pIC50 is 6.20 in assay [1], 5.25 in [2] and less than 4.30 in assay [3]. In addition, the Activity is 5% in [4]; 92.7% in assay [5]; 92.5% in assay [6]; 75.8% in [7]; 101% in assay [8]; 77.3% in assay [9]. Further, the Activity in assay [10] is 91.6%.
Regarding `Cc1ccc(N2CC(=O)C(c3nc4ccccc4[nH]3)=C2N)cc1`, the pIC50 in assay [1] is less than 4.52.
On to `NC1=C(c2nc3ccccc3[nH]2)C(=O)CN1c1ccccc1F`, for which the pIC50 in [1] is less than 4.52.
As to `CCOc1ccccc1N1CC(=O)C(c2nc3ccccc3[nH]2)=C1N`, the pIC50 in assay [1] is less than 4.52.
`NC1=C(c2nc3ccccc3[nH]2)C(=O)CN1c1cccc(O)c1`: the pIC50 was 6.49 in assay [1], 5.03 in assay [2] and less than 4.30 in [3]. The Activity was 2.1% in assay [4]; 84.7% in assay [5]; 128% in assay [6]; 85.8% in [7]; 118% in assay [8]; 81.4% in [9]. The Activity in assay [10] came out at 95.7%.
